For experiment [1], the species on record is Homo sapiens. As to the kind of experiment: In vitro inhibition of aggregation of human platelet rich plasma induced by adenosine diphosphate. Type of experiment: functional. Conditions: read-out: I50.
The species named for experiment [2] is Homo sapiens. Briefly: In vitro inhibition of aggregation of human platelet rich plasma induced by arachidonic acid. It is filed as functional. Conditions: read-out: I50.
Experiment [3] is filed under the species Rattus norvegicus. Briefly: Maximal contraction of rat stomach induced by serotonin at 30 uM concentration. Type of experiment: functional. A digest of the protocol:
(§1)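 Rat stomach strip; test compound concentration giving 50% of the maximal contraction produced by 3.0 × 10⁻⁷ M serotonin (A50). Where reported as a percentage, value is the maximum contraction seen at the stated test concentration. n = 8.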

The species named for experiment [4] is Rattus norvegicus. As to the kind of experiment: Maximal contraction of rat stomach induced by serotonin. It is filed as functional. In a few lines:
as §1

For experiment [5], the species on record is Cavia porcellus. Briefly: Competitive antagonism of 11,9-epoxymethano-PGH2-induced contraction in guinea pig trachea. It is filed as functional.
The species entered for experiment [6] is Rattus norvegicus. Briefly: Competitive antagonism of 11,9-epoxymethano-PGH2-induced contraction in rat aorta. Type of experiment: functional.
Experiment [7] is filed under the species Rattus norvegicus. As to the kind of experiment: Concentration required to elicit 50% of the maximal contraction of rat stomach induced by serotonin. Type of experiment: functional. A digest of the protocol:
as §1

The species named for experiment [8] is Rattus norvegicus. Briefly: Maximal contraction of rat stomach induced by serotonin at 0.1 uM concentration. Type of experiment: functional.
For experiment [9], the target named is T1, Thromboxane A2 receptor (Rattus norvegicus, UniProt P34978).
T1 sequence (P34978 whole entry): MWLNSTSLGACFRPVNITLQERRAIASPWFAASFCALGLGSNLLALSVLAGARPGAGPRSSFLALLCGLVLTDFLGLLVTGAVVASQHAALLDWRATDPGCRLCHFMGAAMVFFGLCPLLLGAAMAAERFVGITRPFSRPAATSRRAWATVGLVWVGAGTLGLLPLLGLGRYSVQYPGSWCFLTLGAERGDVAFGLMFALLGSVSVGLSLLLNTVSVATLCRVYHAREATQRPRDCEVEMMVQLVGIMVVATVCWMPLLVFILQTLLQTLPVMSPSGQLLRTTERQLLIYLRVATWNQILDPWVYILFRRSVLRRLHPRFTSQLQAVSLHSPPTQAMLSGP
Briefly: Antagonistic activity against Thromboxane A2 receptor in rat aorta in the presence of 11,9-epoxymethano-PGH2. It is filed as functional, tissue-based.

For experiment [10], the target named is Thromboxane A2 receptor (Cavia porcellus). Briefly: Antagonistic activity against Thromboxane A2 receptor in guinea pig trachea in the presence of 9,11-azo-PGH2. Conditions: read-out: I50.
Experiment [11] shares this target. As to the kind of experiment: Antagonistic activity against Thromboxane A2 receptor in guinea pig trachea in the presence of 11,9-epoxymethano-PGH2. Conditions: read-out: pA2 (converted).

Here are results for 18 compounds from ChEMBL document CHEMBL1124800, “9,11-epoxy-9-homoprosta-5-enoic acid analogues as thromboxane A2 receptor antagonists” (J Med Chem, 1990).

For the compound `O=C(O)CCC/C=C\CC1C2CCC(O2)C1/C=C/[C@@H](O)C1CCCCC1` (some centres undefined), the figures for the IC50 in [1] and in experiment [2] were 0.9 µM and 0.4 µM, respectively. The same compound had a Contraction in [3] of 9%.
On to `C[C@H](c1ccccc1)[C@H](O)/C=C/C1C2CCC(O2)[C@H]1C/C=C\CCCC(=O)O` (some centres undefined), for which the IC50 is over 1000 µM in experiment [1] and 3.1 µM in [2]. The compound also returned a Contraction in [4] of 0%.
With `O=C(O)CCC/C=C\C[C@H]1C2CCC(O2)[C@H]1CNNC(=O)Nc1ccccc1` (some centres undefined), the Kb in [5] worked out at 0.0013 µM; in [6] it was 0.00066 µM.
On to `C[C@H](c1ccccc1)[C@H](O)/C=C/C1C2CCC(O2)[C@@H]1C/C=C\CCCC(=O)O` (some centres undefined), for which the IC50 in experiment [1] was over 100 µM; in experiment [2], 730 µM.
In the case of `CC(CC/C=C\C[C@H]1C2CCC(O2)[C@H]1/C=C/[C@@H](O)[C@@H](C)c1ccccc1)C(=O)O` (some centres undefined), the IC50 in experiment [2] came to 25 µM.
Consider `CC(C/C=C\C[C@H]1C2CCC(O2)[C@H]1/C=C/[C@@H](O)[C@@H](C)c1ccccc1)CC(=O)O` (some centres undefined), for which, in [2], the IC50 stood at 12 µM.
For `C[C@@H](c1ccc(O)c(I)c1)[C@H](O)/C=C/C1C2CCC(O2)C1C/C=C\CCCC(=O)O` (some centres undefined), the IC50 is over 1000 µM in [1] and 0.93 µM in experiment [2].
Take `C[C@@H](c1ccccc1)[C@H](O)/C=C/[C@@H]1C2CCC(O2)[C@@H]1C/C=C\CCC(C)(C)C(=O)O` (some centres undefined): the IC50 in [2] was 260 µM.
Same read-out and setting: under `C[C@@H](c1ccccc1)[C@H](O)/C=C/[C@@H]1C2CCC(O2)[C@@H]1C/C=C\COCC(=O)O` (some centres undefined) stands 3.4 µM; under `C[C@@H](c1ccccc1)[C@H](O)/C=C/[C@@H]1C2CCC(O2)[C@@H]1C/C=C\CCCc1nnn[nH]1` (some centres undefined), 3.2 µM.
For the compound `CCCCC(C)(C)[C@H](O)/C=C/C1C2CCC(O2)C1C/C=C\CCCC(=O)O` (some centres undefined), the IC50 is over 1000 µM in experiment [1] and 1.1 µM in [2].
The compound `O=C(O)CCC/C=C\CC1C2CCC(O2)C1/C=C/[C@@H](O)COc1ccccc1` (some centres undefined) gave an A50 in experiment [7] of 6 µM.
Turning to `C[C@@H](c1ccc(O)cc1)[C@H](O)/C=C/C1C2CCC(O2)C1C/C=C\CCCC(=O)O` (some centres undefined), the results for the IC50 in [1] and in experiment [2] were 950 µM and 0.24 µM, respectively. This compound also registered a Contraction in experiment [8] of 21%.
Regarding `C[C@@H](c1ccccc1)[C@H](O)/C=C/[C@@H]1C2CCC(O2)[C@@H]1CC/C=C/CCC(=O)O` (some centres undefined), in experiment [2], the IC50 worked out at 25 µM.
As for `C[C@@H](c1ccccc1)[C@H](O)/C=C/C1C2CCC(O2)C1C/C=C\CCCC(=O)O` (some centres undefined), the Kb is 0.0121 µM in experiment [5], 0.0135 µM in [6], 0.00794 µM in experiment [9] and 0.01 µM in experiment [11]. Besides, the IC50 was over 1000 µM in experiment [1], 0.65 µM in experiment [2] and 1.98 µM in experiment [10]. In experiment [4], this compound registered a Contraction of 0%.
On to `CCCCC[C@H](O)/C=C/C1C2CCC(O2)C1C/C=C\CCCC(=O)O` (some centres undefined), for which the results for the IC50 in [1] and in experiment [2] were 300 µM and 1.7 µM, respectively. The compound further gave an A50 in [7] of 0.4 µM.
With `O=C(O)CCC/C=C\CC1C2CCC(O2)C1/C=C/[C@@H](O)CCc1ccccc1` (some centres undefined), the IC50 in experiment [1] is over 1000 µM; in experiment [2] it was 1.2 µM. In experiment [7], this compound yielded an A50 of 3.7 µM.
Regarding `C[C@@H](c1ccccc1)[C@H](O)/C=C/[C@@H]1C2CCC(O2)[C@@H]1C/C=C\C/C=C/C(=O)O` (some centres undefined), the IC50 in experiment [2] was 3.8 µM.
